RAD52 inh = blocks human RAD52 DNA annealing. AID 651710. 360,000 tested, 0.46% active. P43351. inhibition, % at 18.7 µM. recombinant RAD52 DNA annealing, FRET fluorescence;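 active = every replicate showing at least 50% inhibition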
RAD54 inh = inhibitors of human RAD54 branch migration. inhibition, % at 10.4 µM. AID 602329. 360,000 tested, 0.14% active. RAD54 Holliday junction branch migration, FAM/BHQ fluorescence;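 active = mean normalized replicate activity at least 40 and at least half of replicates scoring 40 or more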;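 also: 0% = median of neutral control wells and 100% = median of positive control wells; inhibitors cause a drop in the FAM fluorescence signal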
dFosB activator = activators of mouse delta FosB homodimer; purified delta FosB, TAMRA-CDK5 oligo fluorescence polarization; percent of positive-control signal above neutral wells; activation, % at 25 µM; 340,000 tested, 0.99% active;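 active = mean activation above about 17%, with every replicate also reaching it, limit read from the data, passing the limit was not always enough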
S100A4 inh HTS = inhibitors of human S100A4 binding to myosin IIA peptide; P26447; S100A4/TAMRA-MyoIIA peptide fluorescence polarization; inhibition, % at 10.7 µM; 360,000 tested, 0.14% active;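 active = mean inhibition of at least 70% across replicates, with every replicate also reaching that level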
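Test system – S100A4 monomer (human) · Compound – single-point compound testing · Schedule – 5 min incubation before reading · Probe or stimulus – TAMRA-labelled myosin IIA heavy-chain peptide probe, 5 nM · Benchmarks – neutral control DMSO, positive control TFP · Medium – Calcium-containing HEPES buffer, pH 7.2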
AF4-AF9 inh = inhibitors of human MLL-AF4/AF9 interaction; AID 651704; AlphaScreen, biotin-AF4 peptide binding to FLAG-AF9; P42568; inhibition, % at 10 µM; 350,000 tested, 0.47% active;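 active = every replicate reaching a set inhibition limit, whatever the replicate mean, cut at about 25% in these data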;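 also: 0% = plate neutral control median and 100% = total signal loss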
Target sequence (P42568 whole entry, looked up): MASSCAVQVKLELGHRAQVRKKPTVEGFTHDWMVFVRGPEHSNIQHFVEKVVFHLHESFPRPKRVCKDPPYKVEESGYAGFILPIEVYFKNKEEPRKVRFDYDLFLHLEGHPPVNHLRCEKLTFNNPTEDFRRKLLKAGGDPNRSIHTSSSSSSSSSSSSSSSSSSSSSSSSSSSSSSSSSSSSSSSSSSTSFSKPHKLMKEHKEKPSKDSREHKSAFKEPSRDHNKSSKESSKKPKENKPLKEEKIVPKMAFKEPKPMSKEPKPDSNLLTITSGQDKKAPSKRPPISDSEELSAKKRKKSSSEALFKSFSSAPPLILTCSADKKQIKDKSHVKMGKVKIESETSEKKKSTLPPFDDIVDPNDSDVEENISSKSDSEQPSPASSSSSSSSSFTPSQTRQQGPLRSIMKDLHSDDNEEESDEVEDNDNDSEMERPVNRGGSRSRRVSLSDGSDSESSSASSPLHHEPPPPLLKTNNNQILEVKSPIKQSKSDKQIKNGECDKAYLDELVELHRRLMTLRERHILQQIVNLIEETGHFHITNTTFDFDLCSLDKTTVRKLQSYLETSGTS
* hit, by the source's call; i = inactive; u = inconclusive; x = no result shown; + = active, no number; ! = not confirmed by another sample. Compounds with a hit are over-represented: about 1.5% of the library has one in this group of screens.

SMILES	RAD52 inh	RAD54 inh	dFosB activator	S100A4 inh HTS	AF4-AF9 inh
Cc1cc(NC(=O)CN2C(=O)/C(=C/c3cccc(Br)c3)SC2=S)no1	-82	x	19*	9	1
COCCN1CCn2c(nc3cc(NC(C)=O)ccc32)C1	-10	-4	4	-9	-13
COc1cc2c3nnc(-c4ccc(F)cc4)c-3cn(Cc3ccc(C)cc3)c2cc1OC	i	4	u	+	2
Fc1cccc(-c2ccc(C3[C@@H]4CN(Cc5ccccc5F)C[C@H]3N4)cc2)c1 (stereo partly specified)	83*!	x	x	3	9
COc1cc(C2Nc3cccc4cccc(c34)N2)cc(OC)c1O	-6	x	41*	3	1
C[C@@H]1CN([C@@H](C)CO)C(=O)c2cc(NC(=O)Nc3cccc4ccccc34)ccc2O[C@H]1CN(C)C(=O)NC1CCCCC1	11	5	x	-10	0
C[C@@H]1CN([C@@H](C)CO)S(=O)(=O)c2ccc(C#Cc3ccccc3)cc2O[C@@H]1CN(C)C	17	-5	x	-2	8
CCCn1c(=O)c2ccccc2n2c(SCCNCCO)nnc12	16	8	5	-1	27*
C[C@H]1CN([C@@H](C)CO)S(=O)(=O)c2ccc(C#Cc3ccccc3)cc2O[C@@H]1CN(C)C(=O)CN(C)C	35	-4	x	2	10
COc1cccc(NC(=O)N2CC(=O)N3[C@H](CO)[C@@H](c4ccc(C5=CCCCC5)cc4)[C@H]3C2)c1	-24	x	x	x	9
COc1cc(/C=N/N(C)S(=O)(=O)c2ccc(C)cc2)cc([N+](=O)[O-])c1O	-18	-16	-3	0	31*
COc1ccc(N2CCN(C(=O)C(=O)c3c(C)n(C)c4ccccc34)CC2)cc1	-10	-6	-2	-16	0
CCC(CO)[n+]1c(C)cc(/C=C2\Sc3ccccc3N2Cc2ccccc2)cc1C (stereo unspecified)	-116	-212	24*	-12	1
CC(C)N=C(N)N=C(N)Nc1ccc(Cl)cc1	-10	7	-7	5	-5
COc1ccc(NC(=O)c2ccc(NC(=O)c3ccncc3)cc2)cc1	-5	-5	0	-10	31*
CC(C)CC#Cc1ccc([C@@H]2[C@@H](CO)N3C(=O)CN(C(=O)c4ccccn4)C[C@H]23)cc1	-112	x	x	-5	2
COc1ccc(Nc2ncnc3ccccc23)c(OC)c1	x	6	0	x	x
CCCN(C)C[C@H]1Oc2cc(-c3ccncc3)ccc2S(=O)(=O)N([C@H](C)CO)C[C@H]1C	10	-5	x	7	-1
COCCCn1c(=O)c2sccc2n2c(CCCC(=O)N3CCN(c4ccccn4)CC3)nnc12	-1	-6	-2	-5	2
CN(C)c1ccc(C=c2c3cc([N+](=O)[O-])ccc3n3c2cc(-c2ccccc2)[n+]3C)cc1	100*	x	14	98*	55*
NC(=O)c1ccc(Nc2ccc([N+](=O)[O-])cc2[N+](=O)[O-])cc1	-2	x	-5	6	1
Cc1ccc(CNC(=O)C2CCN(S(=O)(=O)c3cccc4nonc34)CC2)cc1	-13	1	21*	-2	-1
O=C(Nc1ccc(Cl)cc1)N1[C@@H]2CNC[C@H]1C2c1ccc(-c2ccccc2)cc1 (stereo partly specified)	58*!	x	x	-17	-3
CCCC#Cc1ccc([C@H]2[C@@H](CO)N3CCCCN(CC4CC4)C[C@H]23)cc1	53*	4	x	-7	16
O=C(N/N=C/c1cc([N+](=O)[O-])ccc1O)c1cccc(NC(=O)c2cccc(Cl)c2)c1	2	17	57*	-8	-8
SMILES	RAD52 inh	RAD54 inh	dFosB activator	S100A4 inh HTS	AF4-AF9 inh
O=C(C[C@@H]1CC[C@@H](NC(=O)Nc2ccccc2F)[C@H](CO)O1)NCc1ccc(-c2ccccc2)cc1	-3	x	x	-5	1
CN(C)CCCN(C(=O)c1cccs1)c1nc2cc3c(cc2s1)OCO3	6	5	2	1	4
COc1ccc(C#Cc2ccc([C@@H]3[C@@H](CO)N4CCCCN(Cc5ccccc5F)C[C@H]34)cc2)cc1	-4	27	x	-2	29*
C[C@@H]1CN([C@@H](C)CO)S(=O)(=O)c2ccc(-c3ccccc3)cc2O[C@H]1CN(C)Cc1cccc(F)c1	22	0	x	143*	-1
O=S(=O)(c1ccc(F)cc1)N1CCCCN2[C@@H](CO)[C@H](c3ccc(-c4ccccc4F)cc3)[C@@H]2C1	59*	-6	x	2	0
O=C(c1ccncc1)N1CC(=O)N2[C@@H](CO)[C@H](c3ccc(/C=C/c4ccccc4)cc3)[C@@H]2C1	-1	x	x	4	7
COc1ccc(CC(=O)Nc2ccc(C(=O)NCC(C)C)cc2)cc1	-7	0	28*	22	x
COCC(=O)Nc1ccc2c(c1)[C@H]1C[C@H](CC(=O)NC3CCCCC3)O[C@@H](CO)[C@H]1O2	-19	-12	x	2	1
CC1(C)Cc2c(c(N3CCOCC3)nc3sc4c(NCC5CCCO5)nnnc4c23)CS1 (stereo unspecified)	-10	-30	-17	-3	26*
COCCNC(=O)C[C@@H]1C[C@@H]2c3cc(NC(=O)Nc4ccccc4)ccc3O[C@@H]2[C@H](CO)O1	10	3	x	4	-1
COc1ccc(/C=C2\SC(=S)N(CC(=O)NC3CCS(=O)(=O)C3)C2=O)cc1 (stereo unspecified)	-11	-11	47*	3	0
CC(C)NC(=O)Nc1ccc2c(c1)CC(=O)N([C@@H](C)CO)C[C@H](C)[C@H](CN(C)C(=O)Nc1ccc3c(c1)OCO3)O2	13	4	x	4	-4
COc1ccc(-c2ccc(C3[C@@H]4CN(Cc5cc(OC)cc(OC)c5)C[C@H]3N4)cc2)cc1 (stereo partly specified)	66*	x	x	-2	12
COc1cc(/C=C2\SC(=S)N(NC(=O)c3ccc(O)cc3)C2=O)ccc1O	i	x	28*	1	8
O=C(C[C@H]1CC[C@@H]2[C@H](COC[C@@H](O)CN2C(=O)C2CCCC2)O1)NCc1ccncc1	-29	-12	x	-73	-11
COc1ccc(S(=O)(=O)N(C)C[C@@H]2Oc3c(NC(=O)Nc4ccc(C(F)(F)F)cc4)cccc3C(=O)N([C@@H](C)CO)C[C@H]2C)cc1	5	1	x	-18	2
Cn1c2ccccc2c2cnn(CC(=O)Nc3ccccc3Br)c(=O)c21	-8	x	7	1	3
Oc1cccc2cc(Nc3ccccc3)cnc12	-5	16	x	-6	30*
CC(=O)Nc1cccc(NC(=O)c2cc(-c3cccnc3)nc3ccc(Br)cc23)c1	-61	6	-17	4	7
O=C(Cc1ccccc1)N/N=C/c1cc(Br)cc(Cl)c1O	-15	x	54*	1	-1
C[C@H]1CN([C@@H](C)CO)C(=O)c2cc(NC(=O)Nc3cccc4ccccc34)ccc2O[C@@H]1CN(C)C(=O)Nc1ccc(C(F)(F)F)cc1	8	-1	x	-2	-19
